Series [1] concerns the target Serine/threonine-protein kinase RIO2 (Homo sapiens) (UniProt Q9BVS4). In words: Inhibition of RIOK2 in HUVEC at 0.05 to 0.25 uM. The following applies: dose 0.05-0.25 µM. A digest of the protocol:
(§1)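 HUVEC (ERG-positive normal primary endothelial cells) were treated at the same doses as VCaP cells, over a 0–0.25 μmol/L range. Read-outs were cell growth and endogenous ERG and RIOK2 protein levels.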

For a further series, the system named is VCaP. The experiment in a line: Cytotoxicity against human VCaP cells assessed as inhibition of cell growth after 120 hrs by Cell Glow […] assay. It counts as functional, cell-based.
The nature of series [2]: Toxicity in ip dose athymic nude mouse assessed as maximum tolerated dose administered twice a week for 4 weeks. It counts as organism-based. The following applies: in vivo. The method in brief:
(§2)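 Athymic nude mice were split into five dose groups of 5 animals each: vehicle (90% PEG + 10% DMSO), 50, 100, 150 or 200 mg/kg in the same vehicle, given by injection. Survival and body weight were monitored through the study, with gross examination of major organs and the injection site. MTD was taken as the highest dose at which all animals survived.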

A short description of series [3]: Toxicity in athymic nude mouse assessed as health deterioration at 100 mg/kg, ip administered twice a week for 4 weeks. The class given is organism-based. The conditions noted are these: in vivo, 672 h. A digest of the protocol: as §2
Series [4] can be described thus: Toxicity in athymic nude mouse assessed as tissue and vasculature damage at 200 mg/kg, ip administered twice a week for 4 weeks. The class given is organism-based. The conditions noted are these: in vivo, 672 h. A digest of the protocol:
as §2

Series [5] in a line: Toxicity in athymic nude mouse assessed as localized inflammation at 200 mg/kg, ip administered twice a week for 4 weeks. The class given is organism-based. The following applies: in vivo, 672 h. A digest of the protocol:
as §2

Series [6] in a line: Toxicity in athymic nude mouse assessed as body weight loss at 200 mg/kg, ip administered twice a week for 4 weeks. It counts as organism-based. The conditions noted are these: in vivo, 672 h. The method in brief: as §2
For the next series, the system named is HUVEC. The experiment in a line: Cytotoxicity against HUVEC assessed as inhibition of cell growth at 0.05 to 0.25 uM. It counts as cell-based. The following applies: human, dose 0.05-0.25 µM. A digest of the protocol:
as §1

pIC50: −log10 of the molar value. Active and inactive are the calls of the source. The rule behind the calls is not given here.

Sequence of Serine/threonine-protein kinase RIO2 (Homo sapiens) (Q9BVS4 whole entry, looked up): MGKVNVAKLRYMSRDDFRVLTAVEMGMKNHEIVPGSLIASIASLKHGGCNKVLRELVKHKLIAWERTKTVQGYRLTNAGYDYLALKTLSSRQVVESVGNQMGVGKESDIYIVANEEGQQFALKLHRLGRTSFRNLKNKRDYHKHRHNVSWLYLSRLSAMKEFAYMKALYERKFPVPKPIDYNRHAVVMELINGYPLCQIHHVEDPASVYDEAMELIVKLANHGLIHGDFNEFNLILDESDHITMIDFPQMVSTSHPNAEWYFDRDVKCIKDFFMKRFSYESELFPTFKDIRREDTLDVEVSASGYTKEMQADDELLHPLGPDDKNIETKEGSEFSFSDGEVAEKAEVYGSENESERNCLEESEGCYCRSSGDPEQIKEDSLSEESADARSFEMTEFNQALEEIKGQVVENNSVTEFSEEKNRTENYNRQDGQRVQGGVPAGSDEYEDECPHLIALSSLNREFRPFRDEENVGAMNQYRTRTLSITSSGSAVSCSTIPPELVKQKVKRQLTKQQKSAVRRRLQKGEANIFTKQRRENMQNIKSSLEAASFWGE

For `CN(C)c1ccc(/N=N/c2ccccn2)c(O)c1` [listing 1 of 3 here], in series [1], the inhibition result is “inactive”.

In general, pIC50 refers to the IC50 on a negative log10 scale, so that one unit is a factor of ten. A word on the MTD: it is the highest dose tested that stayed within the study's limit of toxicity. Turning to `Oc1ccc2ccccc2c1/N=N/c1nccs1`, the pIC50 in the series on VCaP (Homo sapiens, VCaP, 120 h) was 6.77. Also, in series [2], the MTD at 672 h amounted to 150 mg/kg.

For `CN(C)c1ccc(/N=N/c2ccccn2)c(O)c1` [listing 2 of 3 here], the Activity result in series [3] was “Non-Toxic”; in series [4] it was “Toxic”; in series [5], “Toxic”; in series [6], “Toxic”. The MTD at 672 h in series [2] stood at 100 mg/kg.

As to `CC(=O)C(=O)O.CN(C)c1ccc(/N=N/c2ccccn2)c(O)c1`, the pIC50 in the series with VCaP (Homo sapiens, VCaP, 120 h) is under 6.30.

Regarding `CN(C)c1ccc(/N=N/c2ccccn2)c(O)c1` [listing 3 of 3 here], the pIC50 in the series on VCaP (vcap) was under 6.30.

Take `CN(C)c1ccc(/N=N/c2ccccn2)c(O)c1.CS(=O)(=O)O`: the Activity entry in the series on HUVEC is listed as “Non-Toxic”. The pIC50 with VCaP (vcap) was 7.05.
